PAFAH1B3 FP inh = PAFAH1B3 enzyme inhibitors, primary screen, biochemical, fluorescence polarization, human. inhibition, % at 3.39 µM. 340,000 tested, 0.28% active. Platelet-activating factor acetylhydrolase IB subunit alpha1 (Homo sapiens), Q15102. AID 492972, 2010. recombinant PAFAH1B3, FP-rhodamine probe;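 active = inhibition above the screen-wide average of all tested compounds plus 3 SD, cut at about 25% in these data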;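 also: 0% = enzyme with DMSO only and 100% = wells lacking PAFAH1B3 protein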
PAFAH1B2 FP inh = PAFAH1B2 enzyme inhibitors, primary screen, biochemical, fluorescence polarization, human | Platelet-activating factor acetylhydrolase IB subunit alpha2 (Homo sapiens), P68402 | recombinant PAFAH1B2, FP-rhodamine activity probe | inhibition, % at 3.39 µM | 340,000 tested, 1.2% active;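 active = inhibition above the mean of all tested compounds plus 3 SD, cut at about 24% in these data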;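 also: 0% = enzyme with DMSO and 100% = wells lacking PAFAH1B2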
PAFAH2 FP inh = PAFAH2 enzyme inhibitors, primary screen, biochemical, fluorescence polarization, human | Platelet-activating factor acetylhydrolase 2, cytoplasmic (Homo sapiens), Q99487 | recombinant PAFAH2, FP-rhodamine activity probe | inhibition, % at 3.39 µM | 340,000 tested, 0.99% active | AID 492956, 2010;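 active = inhibition above the mean over all tested compounds plus 3 SD, cut at about 30% in these data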;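 also: inhibitors block probe labeling of enzyme so polarization drops; 0% = enzyme with DMSO and 100% = wells lacking PAFAH2 protein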
NR3A LBD binder = binders of NR3A ligand-binding domain, primary screen, biophysical, differential scanning fluorimetry, uHTS; NR3A LBD differential scanning fluorimetry, Tm shift; 0% = protein alone, 100% = glycine-bound protein; Tm shift relative to glycine control, % at 25 µM; 340,000 tested, 2.5% active; AID 1259313, 2017;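 active = melting temperature shift of at least 10% of the positive control shift, at one fixed dose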
pPAFAH inh = pPAFAH enzyme inhibitors, primary screen, biochemical, fluorescence polarization, human. AID 463082, 2010. inhibition, % at 3.39 µM. Platelet-activating factor acetylhydrolase (Homo sapiens), Q13093. 330,000 tested, 1.5% active. recombinant pPAFAH, FP-rhodamine probe fluorescence polarization;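 active = inhibition above the mean inhibition across the screen plus 3 SD, cut at about 25% in these data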;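 also: inhibitors block binding of the rhodamine activity-based probe so polarization drops; 0% = enzyme with DMSO and 100% = wells lacking pPAFAH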
Target sequence (Q13093 whole entry, looked up): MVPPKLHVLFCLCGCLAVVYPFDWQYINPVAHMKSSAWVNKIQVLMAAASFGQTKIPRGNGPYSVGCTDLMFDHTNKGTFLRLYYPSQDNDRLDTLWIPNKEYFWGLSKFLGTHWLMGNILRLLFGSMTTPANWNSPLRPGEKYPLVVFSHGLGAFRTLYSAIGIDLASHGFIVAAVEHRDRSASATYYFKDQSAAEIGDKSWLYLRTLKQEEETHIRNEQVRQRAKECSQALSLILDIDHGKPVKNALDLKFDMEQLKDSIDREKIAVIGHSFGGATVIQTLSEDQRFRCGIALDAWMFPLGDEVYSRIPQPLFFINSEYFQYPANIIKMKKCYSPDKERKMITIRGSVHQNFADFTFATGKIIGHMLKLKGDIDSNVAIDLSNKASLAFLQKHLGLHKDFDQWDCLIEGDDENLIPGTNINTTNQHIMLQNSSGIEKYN
UCH37 DUB inh = inhibitors of human UCH37 deubiquitinase, primary screen, biochemical, Ub-AMC cleavage, fluorescence; purified proteasome/UCH37; inhibition, % (no concentration beside the values); 330,000 tested, 0.33% active;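 active = mean inhibition over replicate wells above about 20%, limit read from the data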;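 also: 0% = compound-free wells with enzyme and 100% = wells lacking proteasome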
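Test system – human UCH37 enzyme supplied as purified proteasome complex · Incubation – 30 min preincubation with enzyme, 25 min cleavage at room temperature · Detection – AMC fluorescence from Ub-AMC cleavage, excitation 355 nm, emission 460 nm · Benchmarks – no-proteasome wells (full inhibition) and compound-free wells (no inhibition)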
Numbers without * were called inactive; i = inactive; . = no result given. In the library only some 4.8% were active in any assay of this set; here they are far more common.

SMILES	PAFAH1B3 FP inh	PAFAH1B2 FP inh	PAFAH2 FP inh	NR3A LBD binder	pPAFAH inh	UCH37 DUB inh
O=C(CNc1ccc2c(c1)OCO2)N/N=C\c1cn(Cc2ccccc2)c2ccccc12	4	4	-9	0	30*	.
O=C(Nc1ccc(Cl)cc1)C1C2CCC3C(CCC21)C3(Cl)Cl (stereo not given)	8	0	-3	5	.	-1
Cc1cc(C)n(-c2ccc(C(=O)Nc3nc4ccccc4s3)cc2)n1	1	-1	-2	15*	0	-11
CN(C)c1ccc(N=Nc2cccc3ccoc23)cc1	5	4	0	22*	5	.
COC(=O)[C@H](CCSC)NC(=O)Nc1ccc(C)cc1	4	-2	-7	11*	3	1
Cc1ccc(C(=O)NC(=S)Nc2cccc(NC(=O)c3ccccc3)c2)cc1[N+](=O)[O-]	-9	-4	-27	19*	-6	6
O=C(O)COc1ccccc1C(Nc1cccnc1)c1cc(Cl)c2cccnc2c1O (stereo not given)	.	.	.	1	.	2
O=[N+]([O-])c1cc(S(=O)(=O)N2CCCC2)ccc1NN=Cc1ccncc1	.	.	.	.	.	7
CSc1ccc(/C=C2/C(=N)N3N=C(CC(=O)N4CCCC4)SC3=NC2=O)cc1	5	4	2	-2	6	6
COc1c(Cl)cccc1-c1cn2ccc(C)cc2n1	7	8	14	11*	4	-58
COc1cc(NC(=S)NCCc2c[nH]c3ccccc23)c(OC)cc1Cl	11	14	-10	36*	6	2
CN1CCC(=O)N(CCSc2ccccc2)CC1	9	2	2	0	16	-1
COc1ccc(CS(=O)(=O)CC(C)(O)c2ccccc2Cl)cc1 (stereo not given)	8	15	-2	16*	9	.
COc1ccc(C(=O)Nc2ccccc2C(=O)NN=Cc2ccc(O)c(OC)c2)cc1	.	.	.	.	.	-6
CCOc1ccc(N(CC(=O)NN=Cc2cc([N+](=O)[O-])ccc2Cl)S(C)(=O)=O)cc1	.	.	.	.	.	6
O=C(O[C@@H]1OC2COC(=O)c3cc(O)c(O)c(O)c3-c3c(cc(O)c(O)c3O)C(=O)O[C@@H]([C@H]1O)[C@@H]2O)c1cc(O)c(O)c(O)c1	37*	26*	59*	-17	75*	.
On1cnnc1-c1ccccc1	15	4	-3	11*	3	-1
Cc1ccc(-c2cc(C(=O)N/N=C/c3c(C)nn(-c4ccccc4)c3C)n[nH]2)s1	-21	-4	-23	15*	.	.
NC(=S)N=Nc1c(O)cc(O)c2[nH]c(=O)ccc12	62*	51*	51*	-7	.	.
CCc1ccc(NC(=O)C(=O)NN=C(C)CC(=O)Nc2ccc(OC)cc2)cc1	.	.	.	.	.	5
COc1ccc(/C=C2\SC(=S)N(CCC(=O)Nc3ccc(O)cc3)C2=O)cc1	-6	-6	1	15*	2	2
O=C1COc2ccc(S(=O)(=O)N3CCN(c4ccccc4F)CC3)cc2N1	6	6	1	12*	2	2
CCCCCn1c(SCC(=O)CC(=O)OCC)nc2cc(C(=O)N3CCC(C(N)=O)CC3)ccc2c1=O	3	4	3	-1	10	6
CCCCC(=O)OCC(=O)Nc1ccc(OC(F)F)cc1	4	-1	25	13*	8	6
O=C(CCc1nnc(CCCc2ccccc2)o1)NCCc1ccccc1	-1	24*	1	0	1	1
SMILES	PAFAH1B3 FP inh	PAFAH1B2 FP inh	PAFAH2 FP inh	NR3A LBD binder	pPAFAH inh	UCH37 DUB inh
O=C(Nc1ccc(S(=O)(=O)N2CCOCC2)cc1)c1ccc(Cl)cc1	6	-8	5	22*	-6	4
COc1ccccc1CC(=O)O/N=C(\N)Cc1cccc2ccccc12	-4	3	34*	0	-1	7
CC(=NNC(=O)c1c(Cl)cnn1C)c1cccc(NC(=O)COc2ccccc2)c1	.	.	.	.	.	-93
O=C(CN1C(=O)C2CC=CCC2C1=O)Nc1nc2ccc(F)cc2s1 (stereo not given)	-3	3	4	-20	5	3
C=CCN1C(=O)C(=Nn2cnnc2)c2ccccc21	.	.	.	.	.	0
Clc1cccc(/C(Cc2nc3ccccc3[nH]2)=N\Nc2ccccc2)c1	8	2	-26	13*	3	.
CNC(=S)NN=Cc1ccccc1OCC(=O)O	.	.	.	.	.	7
COc1cccc(C=NNC(=O)c2[nH]c(C)c(C(=O)NN=Cc3cccc(OC)c3O)c2C)c1O	.	.	.	.	.	-19
Cc1cc(N2CCCC2=O)cc(C)c1S(=O)(=O)NCCOc1ccc(C(C)(C)C)cc1	2	40*	2	-11	3	0
COc1ccc(-c2cc(-c3ccc(OC)cc3)[nH]n2)cc1	6	2	-2	10	-1	2
Brc1ccc(/C=C/C=NNc2nc3ccccc3s2)cc1	.	.	.	.	.	3
O=C(Nc1ccc(Cl)cc1)NN1CC(=O)N(c2cccc(C(F)(F)F)c2)CC1=O	4	6	3	30*	4	5
O=C(OCc1nnc(-c2ccccc2)o1)c1cc(Cl)ccc1[N+](=O)[O-]	8	-10	17	-2	2	-3
COc1cccc(C(=O)NN=c2oc3c(OC)cccc3cc2C(=O)NCc2ccccc2)c1	.	.	.	.	.	0
COc1ccccc1/C=C/C=NNC(=O)c1ccncc1	.	.	.	.	.	12
COc1ccc(NC(=O)Nc2nnc(-c3ccccc3SCc3ccccc3)s2)cc1	7	-3	4	22*	6	2
O=C(COC(=O)C12CC3CC(CC(Br)(C3)C1)C2)Nc1c(F)cccc1F	14	35*	11	2	-5	1
Cc1onc(-c2ccccc2)c1-c1nc2cc(Cl)ccc2c(=O)o1	.	.	.	2	-9	.
Cc1ccc(C)c(N2CCN(C(=O)CCc3nc(-c4ccc(F)cc4)no3)CC2)c1	4	2	3	2	4	-1
O=C(Nc1ccc2nc(-c3ccc4nc[nH]c4c3)[nH]c2c1)c1cccs1	17	7	1	29*	13	0
COc1cc(C=NNc2nc(C)cc(=O)[nH]2)ccc1O	.	.	.	.	.	10
N#CC(=C(O)CN1CCN(c2ccccc2F)CC1)c1nc(-c2ccc(Cl)cc2)cs1	8	1	4	90*	.	1
